Measurements published in ChEMBL document CHEMBL4011624, “The 1,2,4-Triazolo[4,3-a]pyrazin-3-one as a Versatile Scaffold for the Design of Potent Adenosine Human Receptor Antagonists. Structural Investigations to Target the A2A Receptor Subtype” (J Med Chem, 2017).

Assays:
Adenosine receptor A2a [1] = biological target: T1, Adenosine receptor A2a (Homo sapiens, UniProt P29274); assay: Displacement of [3H]NECA from human adenosine receptor A2A expressed in CHO cell membranes after 3 hrs by microbeta scintillation counting method
T1 sequence (P29274 whole entry): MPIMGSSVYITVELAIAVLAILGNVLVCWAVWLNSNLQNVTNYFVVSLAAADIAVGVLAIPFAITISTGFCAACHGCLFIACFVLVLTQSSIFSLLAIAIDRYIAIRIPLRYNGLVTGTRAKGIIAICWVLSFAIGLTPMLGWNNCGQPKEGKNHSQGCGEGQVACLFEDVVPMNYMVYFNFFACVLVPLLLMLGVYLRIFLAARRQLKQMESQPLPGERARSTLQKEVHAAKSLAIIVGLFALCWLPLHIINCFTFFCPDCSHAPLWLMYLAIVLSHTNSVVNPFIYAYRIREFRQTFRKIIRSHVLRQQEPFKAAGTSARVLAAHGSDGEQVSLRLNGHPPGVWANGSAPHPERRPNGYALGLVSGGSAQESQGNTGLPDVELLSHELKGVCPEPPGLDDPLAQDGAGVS

Adenosine receptor A2b = biological target: T2, Adenosine receptor A2b (Homo sapiens, UniProt P29275); assay: Antagonist activity at human adenosine receptor A2B expressed in CHO cell membranes assessed as inhibition of NECA-induced increase of cAMP accumulation preincubated for 10 mins followed by NECA addition measured after 10 mins by GloSensor cAMP assay; type: functional, cell-based
T2 sequence (P29275 whole entry): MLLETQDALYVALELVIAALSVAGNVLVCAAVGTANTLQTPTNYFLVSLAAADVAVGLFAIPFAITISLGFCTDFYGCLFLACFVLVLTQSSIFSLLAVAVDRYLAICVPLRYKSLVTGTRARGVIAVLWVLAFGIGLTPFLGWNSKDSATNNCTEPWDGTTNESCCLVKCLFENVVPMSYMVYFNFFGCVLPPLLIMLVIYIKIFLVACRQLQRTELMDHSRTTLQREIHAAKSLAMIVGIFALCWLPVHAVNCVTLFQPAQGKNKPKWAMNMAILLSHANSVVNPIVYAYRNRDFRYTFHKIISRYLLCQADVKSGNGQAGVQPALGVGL
Summary of the method: (§1)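 Receptors stably transfected in CHO cells. Antagonism read as inhibition of the NECA-stimulated rise in cAMP levels. IC50 values were derived from dose-response curves.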

Adenosine receptor A3 = biological target: T3, Adenosine receptor A3 (Homo sapiens, UniProt P0DMS8); assay: Displacement of [3H]HEMADO from human adenosine receptor A3 expressed in CHO cell membranes after 3 hrs by microbeta scintillation counting method
T3 sequence (P0DMS8 whole entry): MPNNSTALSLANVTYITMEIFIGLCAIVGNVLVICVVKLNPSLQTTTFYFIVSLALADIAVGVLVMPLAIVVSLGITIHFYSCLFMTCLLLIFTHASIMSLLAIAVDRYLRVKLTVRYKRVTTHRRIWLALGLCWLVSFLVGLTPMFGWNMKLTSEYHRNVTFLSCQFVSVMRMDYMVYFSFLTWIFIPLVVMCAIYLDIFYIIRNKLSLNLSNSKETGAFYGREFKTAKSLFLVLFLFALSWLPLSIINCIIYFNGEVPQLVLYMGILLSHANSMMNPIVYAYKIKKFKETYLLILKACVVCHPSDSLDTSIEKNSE

Adenosine receptor A1 = biological target: T4, Adenosine receptor A1 (Homo sapiens, UniProt P30542); assay: Displacement of [3H]CCPA from human adenosine receptor A1 expressed in CHO cell membranes after 3 hrs by microbeta scintillation counting method
T4 sequence (P30542 whole entry): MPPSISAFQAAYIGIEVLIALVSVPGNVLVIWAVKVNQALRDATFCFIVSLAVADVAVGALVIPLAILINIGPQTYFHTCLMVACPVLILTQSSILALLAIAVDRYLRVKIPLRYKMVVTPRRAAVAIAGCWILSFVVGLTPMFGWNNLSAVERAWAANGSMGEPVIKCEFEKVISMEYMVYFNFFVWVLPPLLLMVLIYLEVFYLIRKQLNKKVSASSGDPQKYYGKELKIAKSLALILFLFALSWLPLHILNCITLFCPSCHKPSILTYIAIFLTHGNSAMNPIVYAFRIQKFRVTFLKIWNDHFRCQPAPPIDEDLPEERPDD

Adenosine receptor A2a [2] = biological target: T1, Adenosine receptor A2a; assay: Antagonist activity at human adenosine receptor A2A expressed in CHO cell membranes assessed as inhibition of NECA-induced increase of cAMP accumulation preincubated for 10 mins followed by NECA addition measured after 10 mins by GloSensor cAMP assay; type: functional, cell-based; summary of the method: as §1

| SMILES | Ki (Adenosine receptor A2a [1]) [nM] | IC50 (Adenosine receptor A2b) [nM] | Ki (Adenosine receptor A3) [nM] | Ki (Adenosine receptor A1) [nM] | IC50 (Adenosine receptor A2a [2]) [nM] |
| --- | --- | --- | --- | --- | --- |
| Nc1nc(-c2ccc(OCc3ccccc3)cc2)cn2c(=O)n(-c3ccccc3)nc12 | 708 | > 30000 | > 30000 | 3700 | – |
| O=c1[nH]c(-c2cccc(O)c2)cn2c(=O)n(-c3ccccc3)nc12 | 4070 | > 30000 | 1050 | 698 | – |
| O=c1[nH]c(-c2ccc(O)cc2)cn2c(=O)n(-c3ccccc3)nc12 | > 30000 | > 30000 | 207 | 616 | – |
| Nc1nc(-c2ccccc2)cn2c(=O)n(-c3ccc(O)cc3)nc12 | 138 | > 30000 | 429 | 18 | – |
| COc1ccc(-n2nc3c(N)nc(-c4ccccc4)cn3c2=O)cc1 | 78 | > 30000 | 117 | 20 | – |
| CCOc1ccc(-c2cn3c(=O)n(-c4ccccc4)nc3c(N)n2)cc1 | 2.9 | > 30000 | > 30000 | > 30000 | 98 |
| CC(C)Oc1ccc(-c2cn3c(=O)n(-c4ccccc4)nc3c(N)n2)cc1 | 7.4 | > 30000 | > 30000 | > 30000 | – |
| Nc1nc(-c2ccccc2)cn2c(=O)n(-c3ccc([N+](=O)[O-])cc3)nc12 | 402 | > 30000 | > 30000 | 8.1 | – |
| Nc1nc(-c2ccccc2)cn2c(=O)n(-c3ccccc3)nc12 | 10 | > 30000 | 11 | 13 | – |
| COc1cccc(-c2cn3c(=O)n(-c4ccccc4)nc3c(N)n2)c1 | 6.8 | > 30000 | 42 | 44 | – |
| COc1ccccc1-n1nc2c(N)nc(-c3ccccc3)cn2c1=O | 309 | > 30000 | 392 | 247 | – |
| Nc1nc(-c2cccc(O)c2)cn2c(=O)n(-c3ccccc3)nc12 | 3.5 | > 30000 | 134 | 14 | – |
| COc1ccc(-n2nc3c(=O)[nH]c(C)cn3c2=O)cc1 | > 30000 | > 30000 | 50 | > 30000 | – |
| Nc1ccc(-n2nc3c(=O)[nH]c(-c4ccccc4)cn3c2=O)cc1 | 415 | > 30000 | 63 | 247 | – |
| O=c1[nH]c(-c2ccccc2)cn2c(=O)n(-c3ccccc3O)nc12 | > 30000 | > 30000 | 21600 | 1480 | – |
| Nc1nc(-c2ccc(OCC3CC3)cc2)cn2c(=O)n(-c3ccccc3)nc12 | > 30000 | > 30000 | > 30000 | > 30000 | – |
| O=c1[nH]c(-c2ccccc2)cn2c(=O)n(-c3ccccc3)nc12 | > 30000 | > 30000 | 96 | > 30000 | – |
| Cc1cn2c(=O)n(-c3ccc(O)cc3)nc2c(N)n1 | 1320 | > 30000 | 5160 | 1000 | – |
| Cc1cn2c(=O)n(-c3ccccc3)nc2c(=O)[nH]1 | > 30000 | > 30000 | 60 | > 30000 | – |

| SMILES | Ki (Adenosine receptor A2a [1]) [nM] | IC50 (Adenosine receptor A2b) [nM] | Ki (Adenosine receptor A3) [nM] | Ki (Adenosine receptor A1) [nM] | IC50 (Adenosine receptor A2a [2]) [nM] |
| --- | --- | --- | --- | --- | --- |
| Cc1cn2c(=O)n(-c3ccc(O)cc3)nc2c(=O)[nH]1 | – | > 30000 | 229 | 5740 | – |
| C#CCOc1cccc(-c2cn3c(=O)n(-c4ccccc4)nc3c(N)n2)c1 | 5.1 | > 30000 | 67 | 45 | – |
| COc1ccc(-n2nc3c(N)nc(C)cn3c2=O)cc1 | 1040 | > 30000 | 255 | 1740 | – |
| Cc1ccc(-c2cn3c(=O)n(-c4ccccc4)nc3c(=O)[nH]2)cc1 | > 30000 | > 30000 | > 30000 | > 30000 | – |
| Nc1ccc(-n2nc3c(N)nc(-c4ccccc4)cn3c2=O)cc1 | 3480 | > 30000 | 650 | 8.9 | – |
| COc1ccccc1-n1nc2c(=O)[nH]c(-c3ccccc3)cn2c1=O | > 30000 | > 30000 | 5200 | 2140 | – |
| Cc1ccc(-c2cn3c(=O)n(-c4ccccc4)nc3c(N)n2)cc1 | > 30000 | > 30000 | > 30000 | > 30000 | – |
| C#CCOc1ccc(-c2cn3c(=O)n(-c4ccccc4)nc3c(N)n2)cc1 | 10.6 | > 30000 | > 30000 | > 30000 | – |
| Nc1nc(-c2ccccc2)cn2c(=O)n(-c3ccccc3O)nc12 | 47 | > 30000 | 1560 | – | – |
| Nc1nc(-c2ccc(O)cc2)cn2c(=O)n(-c3ccccc3)nc12 | 45 | > 30000 | 53 | 45 | – |
| Nc1nc(-c2cccc(OCc3ccccc3)c2)cn2c(=O)n(-c3ccccc3)nc12 | > 30000 | > 30000 | > 30000 | > 30000 | – |
| COc1ccc(-n2nc3c(=O)[nH]c(-c4ccccc4)cn3c2=O)cc1 | > 30000 | > 30000 | 214 | > 30000 | – |
| Nc1nc(-c2ccc(OCC3CCC3)cc2)cn2c(=O)n(-c3ccccc3)nc12 | > 30000 | > 30000 | > 30000 | > 30000 | – |
| Cc1cn2c(=O)n(-c3ccccc3)nc2c(N)n1 | 485 | > 30000 | 4370 | 67 | – |
| COc1ccc(-c2cn3c(=O)n(-c4ccccc4)nc3c(=O)[nH]2)cc1 | > 30000 | > 30000 | > 30000 | > 30000 | – |
| CCCOc1ccc(-c2cn3c(=O)n(-c4ccccc4)nc3c(N)n2)cc1 | – | > 30000 | > 30000 | > 30000 | – |
| O=c1[nH]c(-c2ccccc2)cn2c(=O)n(-c3ccc(O)cc3)nc12 | 387 | > 30000 | 0.37 | 129 | – |
| COc1cccc(-c2cn3c(=O)n(-c4ccccc4)nc3c(=O)[nH]2)c1 | > 30000 | > 30000 | > 30000 | > 30000 | – |
